Reference: ChEMBL document CHEMBL1139873, “Bispyridinium dienes: histone deacetylase inhibitors with selective activities” (J Med Chem, 2007)
The source made the active and inactive calls. No cut-off for these calls is given here.

Key:
U-937 [1] = assay: Increase in histone H3 acetylation in U937 cells at 5 uM after 24 hrs by Western blot analysis; format: cell-based; settings: Homo sapiens
U-937 [2] = assay: Effect on alpha tubulin acetylation in U937 cells at 1 uM after 24 hrs by Western blot analysis; format: functional, cell-based; settings: Homo sapiens
U-937 [3] = assay: Effect on alpha tubulin acetylation in U937 cells at 5 uM after 24 hrs by Western blot analysis; format: functional, cell-based; settings: Homo sapiens
U-937 [4] = assay: Effect on granulocyte differentiation in U937 cells assessed as CD11c expression at 5 uM after 30 hrs; format: functional, cell-based; settings: Homo sapiens
In short: (§1)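 U937 cells were stained with phycoerythrine-conjugated anti-CD11c for 30 min at 4 °C in the dark, with PE-mouse IgG1 as the staining control. Cells were washed in PBS, taken up in PBS with 0.25 µg/mL propidium iodide and analysed by FACS. PI-positive cells were excluded.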

Histone deacetylase 1 [5] = target: T1, Histone deacetylase 1 (Homo sapiens, UniProt Q13547); assay: Inhibition of HDAC1 at 5 uM
Histone deacetylase 1 [6] = target: T1, Histone deacetylase 1; assay: Inhibition of HDAC1
In short: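 Purified recombinant HDAC1 was incubated with the acetyl-lysine Fluor de Lys substrate, with or without inhibitor. Developer then released a fluorophore, read by fluorimetry. Four scalar concentrations were tested in quadruplicate to derive the IC50.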

Histone deacetylase 4 = Histone deacetylase 4 (Homo sapiens, UniProt P56524); assay: Inhibition of HDAC4
In short: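 HDAC4 catalytic fragment (aa 627-1085, C-terminal GST tag, baculovirus-expressed) was used at 2 µg per assay with 1-2 h enzymatic incubation in the fluorimetric deacetylase assay. Four scalar concentrations were tested in quadruplicate, and the IC50 was calculated from fluorescence.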

U-937 [7] = assay: Induction of apoptosis in U937 cells after 30 hrs by FACS analysis; format: functional, cell-based; settings: Homo sapiens
In short: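 U937 cells in supplemented RPMI were exposed 30 h to compounds dissolved in DMSO (1 or 5 µM). Apoptosis was scored by flow cytometry as the percentage of active caspase 3-positive cells, as the mean of independent duplicates.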

U-937 [8] = assay: Effect on granulocyte differentiation in U937 cells assessed as CD11c expression after 30 hrs; format: functional, Homo sapiens; in short: as §1
U-937 [9] = assay: Effect on cell cycle analysis in U937 cells assessed as accumulation at G1 phase after 30 hrs; format: functional, cell-based; settings: Homo sapiens
In short: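 U937 cells grown in RPMI with 10% FCS, antibiotics, 10 mM HEPES and 2 mM glutamine at 200 000 cells/mL, then treated 30 h with compounds in DMSO (1 or 5 µM). 2.5 × 10⁵ cells in hypotonic buffer (0.1% Triton X-100, 0.1% sodium citrate, 50 µg/mL propidium iodide, RNAse A), 30 min in the dark. DNA content by flow cytometry; run at least twice.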

T1 sequence (Q13547 whole entry): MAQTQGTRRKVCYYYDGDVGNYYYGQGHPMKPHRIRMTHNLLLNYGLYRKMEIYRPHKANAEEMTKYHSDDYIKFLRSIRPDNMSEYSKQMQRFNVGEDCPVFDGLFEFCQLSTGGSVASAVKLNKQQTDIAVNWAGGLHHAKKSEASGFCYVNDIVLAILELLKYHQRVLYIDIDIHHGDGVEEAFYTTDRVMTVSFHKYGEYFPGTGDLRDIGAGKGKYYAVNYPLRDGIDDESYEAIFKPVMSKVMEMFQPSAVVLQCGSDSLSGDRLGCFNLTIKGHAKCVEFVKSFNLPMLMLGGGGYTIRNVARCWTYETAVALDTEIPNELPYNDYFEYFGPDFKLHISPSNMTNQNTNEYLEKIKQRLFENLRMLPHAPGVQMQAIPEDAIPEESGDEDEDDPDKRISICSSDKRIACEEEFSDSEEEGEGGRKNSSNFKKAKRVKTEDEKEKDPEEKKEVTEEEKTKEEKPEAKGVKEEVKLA
Sequence of Histone deacetylase 4 (P56524 whole entry, the tested form may be a part): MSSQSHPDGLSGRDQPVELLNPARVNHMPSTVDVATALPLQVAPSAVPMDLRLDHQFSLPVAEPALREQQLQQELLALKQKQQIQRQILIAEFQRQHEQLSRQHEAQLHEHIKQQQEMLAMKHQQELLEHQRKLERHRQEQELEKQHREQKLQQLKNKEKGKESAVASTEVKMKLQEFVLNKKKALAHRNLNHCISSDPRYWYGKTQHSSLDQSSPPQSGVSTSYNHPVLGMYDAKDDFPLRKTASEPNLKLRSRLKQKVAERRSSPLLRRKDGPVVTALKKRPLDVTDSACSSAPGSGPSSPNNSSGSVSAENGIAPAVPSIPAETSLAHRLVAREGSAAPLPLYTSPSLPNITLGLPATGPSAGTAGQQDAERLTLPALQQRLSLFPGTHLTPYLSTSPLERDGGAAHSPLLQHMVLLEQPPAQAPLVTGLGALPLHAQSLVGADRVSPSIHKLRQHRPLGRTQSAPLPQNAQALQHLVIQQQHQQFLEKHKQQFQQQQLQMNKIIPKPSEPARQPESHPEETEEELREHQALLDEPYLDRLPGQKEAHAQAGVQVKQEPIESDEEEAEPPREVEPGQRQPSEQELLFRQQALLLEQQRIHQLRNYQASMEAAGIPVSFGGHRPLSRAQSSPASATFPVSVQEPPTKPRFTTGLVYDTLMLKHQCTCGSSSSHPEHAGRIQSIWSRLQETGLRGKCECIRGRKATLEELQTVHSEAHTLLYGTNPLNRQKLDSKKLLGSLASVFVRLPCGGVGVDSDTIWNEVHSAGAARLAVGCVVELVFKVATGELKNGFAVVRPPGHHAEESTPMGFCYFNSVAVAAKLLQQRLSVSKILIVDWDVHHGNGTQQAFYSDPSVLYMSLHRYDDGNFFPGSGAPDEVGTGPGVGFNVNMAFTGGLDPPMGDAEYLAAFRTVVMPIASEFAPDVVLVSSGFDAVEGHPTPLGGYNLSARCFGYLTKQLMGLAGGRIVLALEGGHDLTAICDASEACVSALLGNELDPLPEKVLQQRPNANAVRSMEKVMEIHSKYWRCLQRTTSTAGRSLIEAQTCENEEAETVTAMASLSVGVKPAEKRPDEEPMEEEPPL

Activity (Histone deacetylase 1 [5]) | IC50 (Histone deacetylase 1 [6]) [nM] | IC50 (Histone deacetylase 4) [nM] | SMILES | Activity (U-937 [1]) | Activity (U-937 [2]) | Activity (U-937 [3]) | Activity (U-937 [4]) | Activity (U-937 [7]) | Activity (U-937 [8]) [%] | Activity (U-937 [9])
 |  |  | c1cc2c[n+](c1)CCCCCCCCCCCCCc1ccc[n+](c1)CCCCCCCCCCCC2 | Active | inactive | inactive |  |  |  | 
 |  |  | c1cc2c[n+](c1)CCCCCCCCCCCCCc1ccc[n+](c1)CCCCCCCCCCC2 | Active | inactive | inactive |  |  |  | 
Active | 530 | > 200000 | C=CCCCCCC[n+]1cccc(CCCCCCCCCCCC[n+]2cccc(CCCCC=C)c2)c1.[Cl-].[I-] | Active | inactive | inactive | Active | Active | 30 | 
 |  |  | c1cc2c[n+](c1)CCCCCCCCCCCCc1ccc[n+](c1)CCCCCCCCCCCC2 |  | inactive | inactive |  |  |  | 
 |  |  | c1cc2c[n+](c1)CCCCCCCCCCCCc1ccc[n+](c1)CCCCCCCCCCC2 |  | inactive | inactive |  |  |  | 
 |  |  | C=CCCCCCC[n+]1cccc(CCCCCCCCCCCCC[n+]2cccc(CCCC=C)c2)c1.[Cl-].[I-] | Active | inactive | inactive |  | Active | 30 | 
 |  |  | c1cc2c[n+](c1)CCCCCCCCCCCCCCc1ccc[n+](c1)CCCCCCCCCCCCC2 |  | inactive | inactive |  |  |  | 
 |  |  | c1cc2c[n+](c1)CCCCCCCCCCCCCCc1ccc[n+](c1)CCCCCCCCCCCC2 |  | inactive | inactive |  |  |  | 
 |  |  | C=CCCCCCC[n+]1cccc(CCCCCCCCCCCCC[n+]2cccc(CCCCC=C)c2)c1 | Active | inactive | inactive |  | Active |  | 
 |  |  | O=C(CCCCCCC(=O)Nc1ccccc1)NO | Active | inactive | inactive |  |  |  | 
 |  |  | Nc1ccccc1NC(=O)c1ccc(CNC(=O)OCc2cccnc2)cc1 | Active | inactive | inactive |  |  |  | 
 | 1880 | 540 | C=CCCCCCC[n+]1cccc(CCCCCCCCCCCC[n+]2cccc(CCCC=C)c2)c1.[Cl-].[I-] | Active | inactive | inactive |  | Active | 30 | Active
 |  |  | C=CCCCCCCc1ccc[n+](CCCCCCCCCCCCc2ccc[n+](CCCCCCC=C)c2)c1.[Cl-].[I-] | Active | inactive | inactive |  | Active | 30 | 
 |  |  | C=CCCCCCCc1ccc[n+](CCCCCCCCCCCCCc2ccc[n+](CCCCCCC=C)c2)c1 | Active | inactive | inactive |  | Active |  | 
